ChEMBL document CHEMBL1157184, “Hymenoic acid, a novel specific inhibitor of human DNA polymerase lambda from a fungus of Hymenochaetaceae sp” (Bioorg Med Chem, 2008)
The source made the active and inactive calls. The rule behind the calls is not given here.

Assays:
[1] = system: Human immunodeficiency virus; assay: Inhibition of HIV reverse transcriptase at 200 uM
Drosophila melanogaster = assay: Inhibition of fruit fly DNA polymerase beta at 200 uM
Method in brief: (§1)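 Compound dissolved in DMSO and sonicated 30 s, then held with each polymerase (final 0.05 U) in 50 mM Tris-HCl pH 7.5, 1 mM DTT, 50% glycerol, 0.1 mM EDTA at 0 °C for 10 min. Reaction with poly(dA)/oligo(dT)12-18 and dTTP ran 60 min at 37 °C (Taq at 74 °C). Activity relative to no-compound control; means ± SEM, four independent experiments.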

Homo sapiens [2] = organism: Homo sapiens; assay: Inhibition of human topoisomerase type 1 at 200 uM
Method in brief: (§2)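 Each enzyme (0.05 U) was incubated with 200 μM compound. Activity was expressed as a percentage of the activity without compound (100%). Means ± SEM of four independent experiments.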

Escherichia coli = assay: Inhibition of Escherichia coli T4 DNA polymerase at 200 uM; method in brief: as §1
[3] = molecular target: T1, DNA polymerase alpha subunit B (Bos taurus) (UniProt Q58D13); assay: Inhibition of primase activity of calf polymerase alpha at 200 uM
T1 sequence (whole entry): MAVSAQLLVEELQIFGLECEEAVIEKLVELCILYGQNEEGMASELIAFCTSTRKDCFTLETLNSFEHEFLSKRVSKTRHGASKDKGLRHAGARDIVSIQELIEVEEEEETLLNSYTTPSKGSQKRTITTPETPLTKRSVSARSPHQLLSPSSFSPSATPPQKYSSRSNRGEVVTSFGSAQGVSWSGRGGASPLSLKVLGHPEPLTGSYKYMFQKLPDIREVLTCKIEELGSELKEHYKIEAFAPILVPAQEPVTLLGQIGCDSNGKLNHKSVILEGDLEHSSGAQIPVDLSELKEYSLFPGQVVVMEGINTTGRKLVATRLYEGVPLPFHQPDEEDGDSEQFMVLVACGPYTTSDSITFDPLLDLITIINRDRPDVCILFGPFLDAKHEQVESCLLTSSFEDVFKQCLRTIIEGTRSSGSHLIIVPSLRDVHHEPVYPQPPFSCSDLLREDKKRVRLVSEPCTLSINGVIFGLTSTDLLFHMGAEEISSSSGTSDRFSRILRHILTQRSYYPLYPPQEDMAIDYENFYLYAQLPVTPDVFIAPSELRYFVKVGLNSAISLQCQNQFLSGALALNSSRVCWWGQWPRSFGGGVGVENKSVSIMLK

[4] = system: Brassica oleracea var. botrytis; assay: Inhibition of cauliflower DNA polymerase epsilon at 200 uM; method in brief: as §1
Homo sapiens [5] = organism: Homo sapiens; assay: Inhibition of human DNA polymerase epsilon at 200 uM; method in brief: as §1
Oryza sativa = assay: Inhibition of rice DNA polymerase lambda at 200 uM; method in brief: as §1
[6] = system: T7 RNA polymerase (Bacteriophage T7); assay: Inhibition of T7 RNA polymerase at 200 uM
[7] = molecular target: T2, DNA polymerase alpha catalytic subunit (Drosophila melanogaster) (UniProt P26019); assay: Inhibition of fruit fly DNA polymerase alpha at 200 uM; method in brief: as §1
T2 sequence (whole entry): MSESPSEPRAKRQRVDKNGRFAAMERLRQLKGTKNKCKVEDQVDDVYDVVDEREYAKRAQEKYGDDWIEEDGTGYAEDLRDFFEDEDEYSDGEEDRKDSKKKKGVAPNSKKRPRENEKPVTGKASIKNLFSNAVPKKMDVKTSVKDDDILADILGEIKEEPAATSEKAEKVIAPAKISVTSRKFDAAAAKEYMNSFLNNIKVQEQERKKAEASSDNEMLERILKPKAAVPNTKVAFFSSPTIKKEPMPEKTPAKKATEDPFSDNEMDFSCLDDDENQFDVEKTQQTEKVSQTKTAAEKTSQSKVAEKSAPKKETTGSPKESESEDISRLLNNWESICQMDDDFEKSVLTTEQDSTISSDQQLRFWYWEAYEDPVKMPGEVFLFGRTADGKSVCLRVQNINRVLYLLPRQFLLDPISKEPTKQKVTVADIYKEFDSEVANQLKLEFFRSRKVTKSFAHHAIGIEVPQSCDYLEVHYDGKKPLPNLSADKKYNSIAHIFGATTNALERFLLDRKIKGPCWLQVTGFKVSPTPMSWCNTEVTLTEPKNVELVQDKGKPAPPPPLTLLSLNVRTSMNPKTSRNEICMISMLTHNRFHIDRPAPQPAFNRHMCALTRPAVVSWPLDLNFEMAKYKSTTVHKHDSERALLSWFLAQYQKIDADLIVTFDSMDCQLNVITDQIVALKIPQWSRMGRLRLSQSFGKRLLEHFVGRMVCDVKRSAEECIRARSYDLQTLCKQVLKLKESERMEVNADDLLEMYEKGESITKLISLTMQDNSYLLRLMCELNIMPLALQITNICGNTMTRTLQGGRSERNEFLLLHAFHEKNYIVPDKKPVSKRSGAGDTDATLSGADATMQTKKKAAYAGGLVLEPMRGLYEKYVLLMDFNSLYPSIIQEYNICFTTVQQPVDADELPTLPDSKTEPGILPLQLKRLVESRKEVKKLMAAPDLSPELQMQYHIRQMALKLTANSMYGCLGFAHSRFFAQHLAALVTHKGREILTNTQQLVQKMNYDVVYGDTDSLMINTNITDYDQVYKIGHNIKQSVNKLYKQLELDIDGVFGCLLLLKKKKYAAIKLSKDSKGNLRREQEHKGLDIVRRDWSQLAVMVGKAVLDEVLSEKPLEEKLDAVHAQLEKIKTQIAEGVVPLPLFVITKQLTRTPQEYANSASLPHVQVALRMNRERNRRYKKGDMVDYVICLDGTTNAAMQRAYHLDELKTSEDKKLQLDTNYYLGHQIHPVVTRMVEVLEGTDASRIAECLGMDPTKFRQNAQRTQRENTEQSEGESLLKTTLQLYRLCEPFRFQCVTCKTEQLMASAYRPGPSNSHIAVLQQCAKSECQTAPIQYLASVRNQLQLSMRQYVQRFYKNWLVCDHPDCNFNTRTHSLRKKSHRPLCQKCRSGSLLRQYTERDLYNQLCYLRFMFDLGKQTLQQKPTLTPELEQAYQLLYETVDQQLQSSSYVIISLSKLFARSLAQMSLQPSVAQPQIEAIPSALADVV

[8] = molecular target: T1, DNA polymerase alpha subunit B (Bos taurus); assay: Inhibition of calf DNA polymerase alpha at 200 uM; method in brief: as §1
Homo sapiens [9] = organism: Homo sapiens; assay: Inhibition of human telomerse at 200 uM; method in brief: as §2

Activity [1]: inactive
Activity (Drosophila melanogaster): inactive
Activity (Homo sapiens [2]): inactive
Activity (Escherichia coli): inactive
Activity [3]: inactive
Activity [4]: inactive
Activity (Homo sapiens [5]): inactive
Activity (Oryza sativa): Active
Activity [6]: inactive
Activity [7]: inactive
Activity [8]: inactive
Activity (Homo sapiens [9]): inactive
Structure (SMILES): C/C(=C\CC[C@H](C)C(=O)O)[C@H]1CC[C@H](C(=O)O)CC1
